This is an account of results in ChEMBL document CHEMBL4513216, “Probing the Open Global Health Chemical Diversity Library for Multistage-Active Starting Points for Next-Generation Antimalarials” (ACS Infect Dis, 2020).

The nature of this data set: Toxicity liver stage against HepG2, at 10uM. It counts as cell-based. Set-up: test concentration 10 uM, cell line HepG2-A16-CD81EGFP. As to conditions: human, HepG2-A16-CD81EGFP cells; read-out: INHIBITION
The method, boiled down: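 Uninfected HepG2-A16-CD81EGFP cells, 3 × 10^3 per well, 1536-well, plated on prespotted compound at 10 μM final, parasite-free screening media added to match infected plates; puromycin 10 μM positive, DMSO 0.5% negative; run in parallel with 48 h PbLuc assay at 37 °C, 5% CO2; viability by CellTiter-Glo luminescence, normalized to controls.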
In the case of `CCS(=O)(=O)c1ccccc1N1CCC(NC(=O)C(C)C)CC1`, the cytotoxicity at 10 µM is -3.87%.
Consider `CCOCC(=O)N1CCCn2c(nnc2Cn2cccc2)C1`, for which the cytotoxicity at 10 µM is -130%.
In the case of `NC(=O)C1CCN(C(=O)NCc2ccc3c(c2)OCCO3)CC1`, the cytotoxicity at 10 µM was -8.14%.
For `Cc1c[nH]cc1C(=O)N1CCN(Cc2nc(C(C)C)no2)CC1`, the cytotoxicity at 10 µM was -4.54%.
Then `Cc1ccc2c(n1)N(Cc1cccnc1)CCN(C1CCOCC1)C2`, with -71.6%.
Regarding `COc1ncc(NCc2cc(C#N)cs2)cc1C(N)=O`, the cytotoxicity at 10 µM is 3.8%.
On to `CCC(=O)N1CCCN(C(=O)c2cc(C)cc(Br)c2O)CC1`, for which the cytotoxicity at 10 µM was determined as 7.12%.
Take `NC(=O)CCN(CC(=O)NCc1cccs1)c1ccc(F)cc1`: the cytotoxicity at 10 µM is 8.75%.
As for `CC(C)=CCN1C(=O)[C@@H]2CC[C@H]1CN(c1ncccc1C(N)=O)C2`, the cytotoxicity at 10 µM was determined as 6.13%.
For `CCN(CC)S(=O)(=O)NCc1ccc(-c2ccc(C(N)=O)c(C)n2)cc1`, the cytotoxicity at 10 µM stood at 2.77%.
Turning to `O=C(NCCN1CCCC1)c1ccc2c(-c3nccs3)noc2c1`, the cytotoxicity at 10 µM is -2.79%.
Then `O=C(c1cc(F)cc(F)c1)N1CCC(O)(C(F)(F)F)CC1`, with 7.08%.
With `O=C(O)c1cc(C=Cc2cccc3ccccc23)ncn1`, the cytotoxicity at 10 µM is -12.1%.
`CCc1nnc2n1CCN(Cc1csc(-c3cnn(C)c3)n1)C2`: the cytotoxicity at 10 µM came to 18.4%.
As to `Cn1c(=O)ccn(CC(=O)Nc2cnccc2O)c1=O`, the cytotoxicity at 10 µM is 2.13%.
With `CC(C)N(C)S(=O)(=O)c1ccc2c(c1)CCN(C(=O)c1cnccn1)C2`, the cytotoxicity at 10 µM was -6.17%.
Then `COCCC(=O)N1CCOCC2(CCN(Cc3cccs3)C2)C1` (stereo unspecified), with -7.83%; and `CN(C)CCN1C(=O)CCC12CCCN(C(=O)C1CC=CC1)CC2` (stereo unspecified), with 3.7%; and `CN(C)C(=O)N1CC2(CCOCC2)c2cc(NC(=O)CCO)ccc21`, with -6.13%.
With `Cc1cc(=O)n2nc(Oc3cccc(C(N)=O)c3)sc2n1`, the cytotoxicity at 10 µM is -7.88%.
In the case of `N#Cc1ccccc1N1CCN(C(=O)NCC(=O)N2CCCC2)CC1`, the cytotoxicity at 10 µM was -1.55%.
Then `Cn1nnnc1SCCNC(=O)CC1CCc2ccccc21` (stereo unspecified), with -2.49%.
Regarding `CCc1c(O)nc2nc(N3CCOCC3)nn2c1C`, the cytotoxicity at 10 µM came out at 10.8%.
On to `COCCC1COC2(CCN(C(=O)C3CCCC3)CC2)C1` (stereo unspecified), for which the cytotoxicity at 10 µM was 6.13%.
In the case of `CCOCCCC(=O)N1CCCC1c1nc(-c2ccccc2F)c[nH]1` (stereo unspecified), the cytotoxicity at 10 µM came to 12.5%.
Consider `N#Cc1ccc(CN2CCN(c3ccncc3Cl)CC2=O)cc1`, for which the cytotoxicity at 10 µM is 4.64%.
Take `c1ccc(CC2(CNCc3ncc[nH]3)CCC2)cc1`: the cytotoxicity at 10 µM came to 0.458%.
With `Cc1noc(-c2ccc(N3CCCC(C(=O)O)C3)nc2)n1` (stereo unspecified), the cytotoxicity at 10 µM is -2.38%.
With `CCN(CC)S(=O)(=O)c1ccc(C(=O)NC(C)(C)C)cc1`, the cytotoxicity at 10 µM was -6.79%.
Turning to `Cc1ccc(-c2ccnc3cc(CC(=O)N4CCN(C)CC4)nn23)cc1`, the cytotoxicity at 10 µM is -1.72%.
Take `Cc1ncsc1CCN1CCN(C(=O)c2ccc(=O)[nH]c2)CC1`: the cytotoxicity at 10 µM was found to be 4.38%.
Turning to `Cc1oc(-c2nc(C#N)c(NCC(C)C)o2)cc1S(=O)(=O)N1CCCC1`, the cytotoxicity at 10 µM amounted to 13.1%.
For `Cn1ccnc1C1CCN(CCC2CCOC2)CC1` (stereo unspecified), the cytotoxicity at 10 µM is -4.06%.
Take `NC(=O)c1cc(-c2cccc(C(=O)O)c2)cs1`: the cytotoxicity at 10 µM was found to be 2.77%.
As to `CC(Cn1cc(Br)cn1)C(=O)Nc1ccc(Cl)cn1` (stereo unspecified), the cytotoxicity at 10 µM amounted to 34%.
For `CN1C(=O)C(C)(C)COc2ccc(NS(=O)(=O)Cc3ccccc3)cc21`, the cytotoxicity at 10 µM was 8.2%.
As to `CC1N(c2cnn(C)c2)C(=O)COC12CCN(Cc1ccco1)CC2` (stereo unspecified), the cytotoxicity at 10 µM worked out at 1.2%.
As to `O=C1N[C@@H]2CCN(C(=O)C3CC3)[C@@H]2C(=O)N1c1ccccc1`, the cytotoxicity at 10 µM came out at 1.44%.
On to `N#Cc1cnc2ccccc2c1N1CCNCC1`, for which the cytotoxicity at 10 µM was -1.86%.
For the compound `CN(C(=O)Nc1cccnc1)C1CCN(c2ccc(Cl)cc2)CC1`, the cytotoxicity at 10 µM is -2.46%.
With `CC(=O)Nc1sccc1C(=O)C(C)(C)C`, the cytotoxicity at 10 µM was -44.7%.
Then `Cc1cccc(CN2CC[C@H]3C[C@H](C)O[C@@H]3C2)n1`, with -78.6%.
Then `O=C1CCOC[C@]2(CN(Cc3ccccc3)C[C@H]2c2ccccc2F)N1`, with -1.02%; and `Cc1cn2c(n1)CCC(NC(=O)c1csc(C(C)C)n1)C2` (stereo unspecified), with -16.4%; and `Cc1ccc(C(=O)N2C[C@H]3CCC[C@@]3(COc3ccccn3)C2)nc1`, with -2.23%.
Consider `COCC(=O)N1C[C@H]2CNC[C@@]2(C(=O)NCc2snnc2C)C1`, for which the cytotoxicity at 10 µM turned out to be 8.27%.
As for `CN(Cc1ccc(Cl)s1)C(=O)CN(C)C1CCCc2ccccc21` (stereo unspecified), the cytotoxicity at 10 µM amounted to 21.4%.
For the compound `COCC(=O)N1CCOC2(CCCN(c3cnccn3)C2)C1` (stereo unspecified), the cytotoxicity at 10 µM amounted to 7.83%.
Take `CCC(C)[C@H](NC(=O)c1cc(Br)ccc1-n1cnnn1)C(=O)OC` (stereo partly specified): the cytotoxicity at 10 µM was 2.58%.
As for `O=C(c1ccc(Br)o1)N1CCCC(n2cncn2)C1` (stereo unspecified), the cytotoxicity at 10 µM was -3.22%.
As for `Cc1n[nH]c(C)c1CC(=O)N1CC[C@@](C)(O)[C@H](Oc2ccccc2)C1`, the cytotoxicity at 10 µM amounted to 2.85%.
Regarding `COCCCNc1nccc(-c2c[nH][nH]c2=O)n1`, the cytotoxicity at 10 µM is 7.46%.
Turning to `COCCN1CCC2(CC1)CC(NCc1ccc(C)s1)c1ccccc12` (stereo unspecified), the cytotoxicity at 10 µM is -121%.
In the case of `CN1C(=O)CCCC12CCCN(C(=O)c1ccc3c(c1)OCO3)C2` (stereo unspecified), the cytotoxicity at 10 µM is 0.758%.
Then `Cc1nccn1-c1ccc(C(C)NCc2cccn2C)cc1` (stereo unspecified), with 8.61%; and `CC(C)CCN1CC2(CCCN(C(=O)NCc3cccs3)C2)CCC1=O` (stereo unspecified), with -11.9%; and `CCN1CCN(c2ccc(C(=O)NC(C)C(=O)N(C)C)cc2)CC1` (stereo unspecified), with -4.98%.
In the case of `Cc1noc(C)c1C1CCCN1C(=O)CN1C(=O)OC(C)(C)C1=O` (stereo unspecified), the cytotoxicity at 10 µM is -2.57%.
For the compound `Nc1ncncc1-c1noc([C@@H]2CCCN2Cc2cccnc2)n1`, the cytotoxicity at 10 µM was -7.29%.
For `Cc1ccc(N2CC[C@@]3(O)CCN(S(C)(=O)=O)C[C@H]3C2)nn1`, the cytotoxicity at 10 µM stood at 7.99%.
In the case of `CC(=O)N1CCC(Cc2cnc(-c3c(C)nn(C)c3C)cn2)C1` (stereo unspecified), the cytotoxicity at 10 µM is -7.31%.
As for `CC(C)CN1CCc2[nH]cnc2C12CCN(C(=O)c1ccnn1C)CC2`, the cytotoxicity at 10 µM is -4.77%.
Then `c1cncc(-c2noc(CNC3CCCN(c4cccnn4)C3)n2)c1` (stereo unspecified), with 3.26%; and `CN(C)S(=O)(=O)N1CCC2(CC1)CC(OCC1CC1)CO2` (stereo unspecified), with -2.37%; and `CC1CN(C)CCN1C(=O)c1ccn(-c2ccccc2Cl)n1` (stereo unspecified), with -6.33%.
As for `Cc1ccc(CNCc2cccc3cn[nH]c23)c(OC2CCOC2)c1` (stereo unspecified), the cytotoxicity at 10 µM was 9.6%.
On to `CC(C)c1nc(CN(C)C(=O)CCNC(=O)c2ccccc2F)no1`, for which the cytotoxicity at 10 µM is 4.66%.
Then `CCOc1cc(C)nc(N2CCN(C(C)c3nc(C)no3)CC2)n1` (stereo unspecified), with -1.67%; and `CCC[C@H]1CN(Cc2ccc(N(C)C)nc2)C[C@@H]1NS(=O)(=O)CC`, with -11.9%.
With `CN(Cc1ccccn1)C1CCCN(c2cccnn2)C1` (stereo unspecified), the cytotoxicity at 10 µM was -13.4%.
`Cc1n[nH]c(C)c1CC(=O)N1CCC2(CC1)CN(C)CCN2C`: the cytotoxicity at 10 µM is 1.73%.
With `CN1C(=O)c2cccc(NC(=O)c3cccc(S(C)(=O)=O)c3)c2C1=O`, the cytotoxicity at 10 µM was -7.75%.
Then `CCn1c(CN(C)C(C)CSC)nc2c(F)cccc21` (stereo unspecified), with 5.73%; and `CS(=O)(=O)CCCNC1CCCN(Cc2noc(C3CC3)n2)C1` (stereo unspecified), with 1.15%.
With `c1ccc(CN2CCc3c(CNc4nccs4)n[nH]c3C2)nc1`, the cytotoxicity at 10 µM was -7.04%.
Then `CCCS(=O)(=O)N1CCO[C@H]2[C@@H](Oc3cccnc3)CC[C@@H]21`, with -3.15%; and `Cc1cc(N2CCC(O)(CN(C)C(=O)CCCN)C2)c2cnccc2n1` (stereo unspecified), with -8.65%; and `COc1ccc(Nc2cc(C)nc(C)n2)cc1N1CCCC1=O`, with -2.19%.
Regarding `Cc1cc(Cl)ccc1NCC(=O)Nc1cc(C(C)(C)C)no1`, the cytotoxicity at 10 µM is 0.521%.
As to `Cc1c[nH]c(C2CN(Cc3ccccc3C(=O)O)CCO2)n1` (stereo unspecified), the cytotoxicity at 10 µM is -0.822%.
Then `O=C1CC2(CCSC2)C(=O)N1Cc1coc(-c2ccc(F)cc2)n1` (stereo unspecified), with 6.88%; and `CCOCc1nn(C)c2c1CN(Cc1cccs1)CC2`, with -101%.
Take `Cc1oc(-c2ccco2)nc1CN1CCCC(Cn2cncn2)C1` (stereo unspecified): the cytotoxicity at 10 µM is -23.5%.
Turning to `CCc1ccc(CN2CCc3ncnc(-c4cccnc4)c3CC2)o1`, the cytotoxicity at 10 µM came out at 12.8%.
For `O=C(COc1ccccc1)N1CCCC1c1ccc[nH]1` (stereo unspecified), the cytotoxicity at 10 µM is -0.575%.
Then `CC(C)CNC(=O)C1=NOC2(CCN(Cc3ccc(C(C)C)cc3)C2)C1` (stereo unspecified), with 32.3%; and `Cn1cnnc1SCc1cc2c(cc1Br)OCO2`, with 6.44%; and `c1cnnc(N2CCCC(NCc3nnc(-c4ccco4)o3)C2)c1` (stereo unspecified), with -0.986%.
Then `O=C(C1CCCO1)N1C[C@@H]2CCN(c3cnccn3)C[C@@H]2C1` (stereo partly specified), with -0.832%.
Take `CS(=O)(=O)N[C@H]1CCO[C@]2(CCN(CC3CCOCC3)C2)C1`: the cytotoxicity at 10 µM is -122%.
Regarding `O=C(O)CN1CCC(c2ccccc2)C1` (stereo unspecified), the cytotoxicity at 10 µM was found to be 1.67%.
Take `CCNc1cc2c(nn1)CCN(C(=O)c1cccc3c1OCO3)C2`: the cytotoxicity at 10 µM is -9.88%.
In the case of `CCc1nc(C2CCCN2CC(=O)N2CCc3ccccc32)no1` (stereo unspecified), the cytotoxicity at 10 µM is -11.2%.
In the case of `CC(C)(C)n1ncc2c1NC(=O)CC2c1ccsc1` (stereo unspecified), the cytotoxicity at 10 µM worked out at 20.4%.
Then `O=C(CC1CCCO1)NCc1ccc(Br)cc1F` (stereo unspecified), with 4.72%; and `Cc1cc(C(=O)NCCC(C)C)ccc1NS(C)(=O)=O`, with 7.04%.
